# Bioassay records (PubChem BioAssay)
# Rpn11 inh = inhibitors of human proteasome Rpn11. actives 0.59% (n = 360,000). human 26S proteasome, Ub4-pepOG fluorescence polarization; 20S core pre-blocked with epoxomicin. AID 588493. O00487. inhibition, % at 20 µM;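 active means inhibition at 20 µM, scaled to each plate's controls, above about 33%, limit read from the data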
# Target sequence (O00487 whole entry, looked up): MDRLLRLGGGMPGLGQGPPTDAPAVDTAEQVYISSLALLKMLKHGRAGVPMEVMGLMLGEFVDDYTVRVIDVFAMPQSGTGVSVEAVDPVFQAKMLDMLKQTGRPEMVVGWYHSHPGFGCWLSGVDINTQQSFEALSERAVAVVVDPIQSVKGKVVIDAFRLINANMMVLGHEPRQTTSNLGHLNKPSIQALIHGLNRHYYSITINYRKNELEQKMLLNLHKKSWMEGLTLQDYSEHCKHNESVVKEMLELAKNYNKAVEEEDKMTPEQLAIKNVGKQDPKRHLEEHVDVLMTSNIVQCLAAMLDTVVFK
# Rin1 Abl inh = blocks binding of human Rin1 to Abl. TR-FRET Rin1/Abl binding, biochemical. actives 0.4% (n = 360,000). inhibition, % at 7.35 µM. P00519+Q13671; in the data active means inhibition above about 5%, passing the limit was not always enough
# NadD inh = NadD (S. aureus) enzyme inhibition. purified NadD enzyme, colorimetric absorbance read-out. inhibition, % at 20 µM. actives 0.78% (n = 360,000). AID 602399; in the data active means inhibition above about 26%
# ABHD5-PLIN5 inh = ABHD5-PLIN5 protein interaction inhibition; inhibition, % at 4 µM; actives 0.78% (n = 360,000); Split G. princeps luciferase complementation, luminescence, 4 h; Q00G26+Q8WTS1;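 active means inhibition above the mean inhibition across every tested compound plus 3 SD, cut at about 22% in these data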
# XiGFP reactiv = activators of X-chromosome reactivation in mouse fibroblasts. XiGFP mouse fibroblasts, % GFP-positive cells imaging, 3 d; cells co-treated with 5-aza-dC sensitizer; scaled so ellipticine positive control = 100%. activation, % at 7.58 µM. actives 0.055% (n = 360,000). AID 743238;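 active means mean normalized replicate activation at least 10% and every replicate at or above 10%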
#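 assay system = SV40-immortalized XiGFP fibroblast cells, line 68-5-11 | buffer or medium = DMEM plus 5-aza-dC sensitizer | doses = single-point pinned compound dosing | times = 3-day compound exposure, then 15 min fixation at room temperature | benchmarks = positive control ellipticine, 6 µM final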
# ABHD5-PLIN5 conf = ABHD5-PLIN5 interaction inhibition, confirmed; shares compounds with ABHD5-PLIN5 inh; biochemical ABHD5-PLIN5 interaction, luminescence; inhibition, % at 4 µM; actives 67% (n = 2,200); AID 651612; in the data active means inhibition above about 23%
# HNF4 counter = HNF4 split-luciferase signal hit, counter-screen. shares compounds with ABHD5-PLIN5 inh. HNF4 dimerization, luminescence, biochemical. inhibition, % at 4 µM. actives 77% (n = 2,200). AID 651674;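 active means mean inhibition across replicate wells exceeding the computed hit threshold, cut at about 13% in these data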;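 further: light from luciferase halves that rejoin when HNF4 fusion proteins dimerize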
# NadD conf = confirmation of Staphylococcus aureus NadD inhibitors. actives 13% (n = 2,000). AID 624309. inhibition, % at 20 µM. purified S. aureus NadD, colorimetric enzyme assay. shares compounds with NadD inh; in the data active means inhibition mostly above about 42%, no sharp cut-off; inactive means mostly below about 42%
# A number is an active result; - = inactive; . = no result shown. Sampled rows, rich in hits. Any-hit rate of the full collection: about 1.9%.
SMILES,Rpn11 inh,Rin1 Abl inh,NadD inh,ABHD5-PLIN5 inh,XiGFP reactiv,ABHD5-PLIN5 conf,HNF4 counter,others
CC1=NNC(=O)C1CC(=O)N/N=C/C(Br)=C/c1ccccc1 (stereo unspecified),-,-,-,-,-,.,.,
CCN1/C(=C/C=C/c2oc3ccc(-c4ccccc4)cc3[n+]2CC)Oc2ccc(-c3ccccc3)cc21,-,-,43.7,37.1,102.6,92.1,59.9,
Cc1ccccc1Oc1nc2c(C)cccn2c(=O)c1/C=C(\C#N)C(=O)Nc1c(C)n(C)n(-c2ccccc2)c1=O,-,-,-,28.1,-,49.0,35.3,
C[C@H](CO)N1C[C@H](C)[C@@H](CN(C)S(=O)(=O)c2cn(C)cn2)Oc2ccc(NC(=O)Nc3cccc4ccccc34)cc2CC1=O,.,.,.,.,-,.,.,
C=CCn1c(SCC(=O)NCCOC)nc2scc(-c3ccco3)c2c1=O,-,-,-,31.6,.,42.1,81.7,
O=c1c2sc3nc(N4CCOCC4)c4c(c3c2ncn1C(c1ccccc1)c1ccccc1)CCCC4,-,-,32,-,-,.,.,NadD conf=-
O=C(/C=C/c1cccnc1)c1ccc(O)cc1,-,-,-,29,-,49,48,
CCn1cc(CN2CCCC(C(=O)Nc3cccc(-c4cc5ccccc5[nH]4)c3)C2)c(C)n1 (stereo unspecified),-,-,-,31.1,-,-,-,
COc1ccc(NC(=O)C2CC(=O)N/C(=N/N=C/c3ccccc3)S2)cc1 (stereo unspecified),-,-,-,-,-,.,.,
O=C(Nc1ccccc1)c1nnsc1S(=O)c1ccc(Cl)cc1 (stereo unspecified),-,-,-,34,.,90,106,
O=C1CS(=O)(=O)N(Cc2cccc(F)c2)c2ccc(Br)cc21,-,-,-,-,-,.,.,
CC1(C)CC(=O)C(C(C2=C(O)CC(C)(C)CC2=O)c2ccc(Br)s2)C(=O)C1 (stereo unspecified),-,-,-,67,-,91,97,
CCOc1ccc2[nH]c(=O)c(CN(Cc3ccco3)C(=O)c3ccc(Br)cc3)cc2c1,-,-,-,30,.,89,92,
CO[C@H]1CN(C)C(=O)c2ccc(NC(=O)Nc3cccc(F)c3)cc2OC[C@H](C)N(C(=O)C2CC2)C[C@@H]1C,.,.,.,.,-,.,.,
O=S(=O)(Cc1ccc(Cl)cc1)c1ccccc1-c1nnc(-c2ccc(Cl)cc2)o1,-,-,-,31,.,-,-,
COC(=O)c1ccc(Cn2cc(/C=C\[N+](=O)[O-])c3ccccc32)o1,-,-,-,42.6,-,88.0,46.2,
COc1ccc2c3c(n(C)c2c1)[C@@H](CO)N(C(=O)c1ccccn1)CC31CCN(C(C)=O)CC1,.,.,.,.,-,.,.,
O=C(N[C@@H](Cc1ccccc1)C(=O)OCc1ccccc1)c1nc[nH]c1C(=O)N1CCN(c2ccccc2)CC1,-,-,30,-,-,.,.,NadD conf=-
CC(C)NC(=O)Nc1ccc2c(c1)C(=O)N([C@@H](C)CO)C[C@@H](C)[C@@H](CN(C)C(=O)CCC(F)(F)F)OCCCC[C@@H](C)O2,.,.,.,.,-,.,.,
O=C1Nc2ccccc2N=C(c2ccccc2)C1Br (stereo unspecified),-,-,-,-,-,.,.,
Cc1nc2ccccc2c(N)c1C(=O)/C=C/c1ccccc1,-,-,-,34,-,41,37,
COc1ccc2c3c([nH]c2c1)[C@H](CO)N(C(=O)C1CCOCC1)CC31CCN(C(=O)NC(C)C)CC1,.,.,.,.,-,.,.,
Cc1c(C(=O)OCC(O)=C(C#N)c2nc3ccccc3[nH]2)oc2ccc(Br)cc12,-,-,37,-,-,.,.,NadD conf=-
CCOc1ccc(S(=O)(=O)N(C(=O)c2ccco2)c2cc3sc(=O)oc3c3ccccc23)cc1,-,-,-,35.1,-,-,34.0,
Cc1cc(S(=O)(=O)c2ccc(Cl)cc2)nc(S(=O)(=O)c2ccc(Cl)cc2)c1C#N,-,-,-,79,-,95,105,
SMILES,Rpn11 inh,Rin1 Abl inh,NadD inh,ABHD5-PLIN5 inh,XiGFP reactiv,ABHD5-PLIN5 conf,HNF4 counter,others
COc1ccc(NCC(=O)N/N=C2\CCc3ccccc32)cc1,-,-,30,-,-,.,.,NadD conf=-
Oc1c(C(Nc2nc3ccccc3s2)c2ccco2)ccc2cccnc12 (stereo unspecified),-,-,35,45,.,-,14,
CC(C)C[C@@H](CNC(=O)OC(C)(C)C)NC(=O)c1nc[nH]c1C(=O)N[C@@H](CC(C)C)C(=O)CNC[C@H](CC(C)C)NC(=O)c1nc[nH]c1C(=O)N[C@@H](Cc1c[nH]c2ccccc12)C(=O)OC(C)(C)C,-,-,30,-,-,.,.,NadD conf=-
CN(CCCS(=O)(=O)[O-])c1ccc(/C=C/c2ccc3ccccc3[n+]2C)cc1,-,-,-,-,-,.,.,
Cc1cccc(Cn2cc(/C=C/[N+](=O)[O-])c3ccccc32)c1,-,-,-,25,.,91,86,
COCOc1cc(O)c(C(=O)/C=C/c2ccccc2)c(OCOC)c1,-,-,-,41.1,.,69.4,62.6,
CCOc1ccc(C(=O)CC(NCc2cccs2)C(=O)O)cc1 (stereo unspecified),-,-,-,56.7,-,90.7,110.4,
CCN1/C(=C/C=C/c2sc3ccccc3[n+]2CC)Sc2ccccc21,.,-,-,-,.,.,.,
Cc1cc(C)c2cc(C#N)c(SCC(=O)NCc3ccco3)nc2c1,-,-,-,35,.,66,73,
CC(C)(C)NC(=O)C(c1ccncc1)N(Cc1ccco1)C(=O)c1ccc(-c2ccccc2)[nH]1 (stereo unspecified),-,-,-,30,-,31,44,
COc1ccc(NC(=O)Cn2nnc(C(=O)NCc3ccc(C)cc3)c2N)cc1OC,-,-,-,-,-,.,.,
COc1ccc2c3c(n(C)c2c1)[C@@H](CO)N(C(=O)Nc1ccc(F)cc1)CC31CN(Cc2cccc(F)c2)C1,.,.,.,.,-,.,.,
CCCCCCC(=O)NC1CCCCN(C)C1=O (stereo unspecified),.,.,.,.,-,.,.,
O=c1[nH]c(C2CCN(S(=O)(=O)c3ccc(F)cc3)CC2)nc2c1nnn2Cc1ccc2c(c1)OCCO2,-,-,30.1,28.7,-,34.9,-,NadD conf=-
CCC(=O)N1CC2(C1)CN(CC1CCCCC1)[C@@H](CO)c1c2c2ccc(OC)cc2n1C,.,.,.,.,-,.,.,
C[C@@H]1CCCCO[C@@H](CN(C)C(=O)CCC(F)(F)F)[C@H](C)CN([C@@H](C)CO)C(=O)c2cc(NS(=O)(=O)c3ccc(Cl)cc3)ccc2O1,.,.,.,.,-,.,.,
N#C/C(=C/c1ccc(OC(=O)c2ccc(Br)s2)cc1)c1nc2ccccc2[nH]1,-,-,-,-,-,.,.,
CC(=O)Nc1cccc(C(=O)NNC(=O)c2ccc(NS(=O)(=O)c3cccs3)cc2)c1,-,-,-,-,-,.,.,
CN(C)S(=O)(=O)c1ccc(-c2csc(N/N=C/c3ccco3)n2)cc1,-,-,-,-,-,.,.,
